Data reported in ChEMBL document CHEMBL2407035, “Identification of novel chromone based sulfonamides as highly potent and selective inhibitors of alkaline phosphatases” (Eur J Med Chem, 2013).
Active and inactive are the calls of the source. The rule behind the calls is not given here.

What was measured:
[1] = molecular target: 5'-nucleotidase (Homo sapiens) (UniProt P21589); test: Inhibition of human Ecto-5'-NT expressed in african green monkey COS7 cells using AMP as substrate at 0.1 mM preincubated for 10 mins measured after 10 mins; assay type: cell-based; conditions: COS-7
In short: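 Human ecto-5'-NT from membrane extracts of transfected COS-7 cells (6.94 µg/mL). Preincubated with compound 10 min at 37 °C in 10 mM Hepes, 2 mM MgCl₂, 1 mM CaCl₂, pH 7.4. Started with 500 µM AMP, 10 min at 37 °C, stopped at 99 °C for 20 min. Adenosine quantified by capillary electrophoresis, UV at 260 nm, with <10% substrate conversion.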

[2] = molecular target: T1, Alkaline phosphatase, tissue-nonspecific isozyme (Bos taurus, UniProt P09487); test: Inhibition of bovine kidney […] alkaline phosphatase using p-NPP as substrate treated 10 mins before substrate addition measured after 30 mins by spectrophotometric assay
T1 sequence (P09487 whole entry): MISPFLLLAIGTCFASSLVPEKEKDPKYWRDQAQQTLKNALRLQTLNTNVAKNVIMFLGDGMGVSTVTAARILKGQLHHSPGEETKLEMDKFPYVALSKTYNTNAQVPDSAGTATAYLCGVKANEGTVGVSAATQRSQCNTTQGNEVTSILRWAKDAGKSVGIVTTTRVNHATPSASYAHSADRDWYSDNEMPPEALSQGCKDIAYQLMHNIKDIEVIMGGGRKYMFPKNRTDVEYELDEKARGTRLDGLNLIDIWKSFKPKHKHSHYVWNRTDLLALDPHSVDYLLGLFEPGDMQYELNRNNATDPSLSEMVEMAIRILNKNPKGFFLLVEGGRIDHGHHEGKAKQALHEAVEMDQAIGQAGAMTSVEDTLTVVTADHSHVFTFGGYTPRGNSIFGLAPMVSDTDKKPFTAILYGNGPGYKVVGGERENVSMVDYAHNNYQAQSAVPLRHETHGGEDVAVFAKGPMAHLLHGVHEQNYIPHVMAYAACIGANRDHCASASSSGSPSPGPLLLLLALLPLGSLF
In short: (§1)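 Calf intestinal ALP (0.025 U/mL) or TNALP (0.5 U/mL) in 50 mM Tris-HCl, 5 mM MgCl₂, 0.1 mM ZnCl₂, pH 9.5 with compound (1% DMSO final), 10 min. Started with 0.5 mM p-NPP, 30 min at 37 °C, p-nitrophenolate read at 405 nm. Screened at 0.1 mM. Actives (>50%) got 8–10 dilutions, 1 mM to 10 nM, three times in triplicate. IC50 by nonlinear fit, Ki by Cheng–Prusoff.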

[3] = Inhibition of porcine kidney […] alkaline phosphatase using p-NPP as substrate treated 10 mins before substrate addition measured after 30 mins by spectrophotometric assay; set-up: species or system Sus scrofa; in short: as §1
[4] = molecular target: Intestinal-type alkaline phosphatase (Bos taurus, UniProt P19111); test: Inhibition of bovine intestinal alkaline phosphatase using p-NPP as substrate treated 10 mins before substrate addition measured after 30 mins by spectrophotometric assay; in short: as §1
[5] = molecular target: Intestinal-type alkaline phosphatase (Bos taurus) (UniProt P19111); test: Competitive inhibition of bovine intestinal alkaline phosphatase using p-NPP as substrate by Double-reciprocal plot analysis
In short: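 Calf intestinal ALP kinetics: initial velocities measured with 4-NPP at 0.01-1 mM and inhibitor at 0, 100 and 300 nM. Double-reciprocal plots (1/[S] vs 1/v) were used to assign the inhibition mode. Buffer is 50 mM Tris-HCl, 5 mM MgCl₂, 0.1 mM ZnCl₂, pH 9.5, read at 405 nm.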

Sequence of 5'-nucleotidase (Homo sapiens) (P21589 whole entry): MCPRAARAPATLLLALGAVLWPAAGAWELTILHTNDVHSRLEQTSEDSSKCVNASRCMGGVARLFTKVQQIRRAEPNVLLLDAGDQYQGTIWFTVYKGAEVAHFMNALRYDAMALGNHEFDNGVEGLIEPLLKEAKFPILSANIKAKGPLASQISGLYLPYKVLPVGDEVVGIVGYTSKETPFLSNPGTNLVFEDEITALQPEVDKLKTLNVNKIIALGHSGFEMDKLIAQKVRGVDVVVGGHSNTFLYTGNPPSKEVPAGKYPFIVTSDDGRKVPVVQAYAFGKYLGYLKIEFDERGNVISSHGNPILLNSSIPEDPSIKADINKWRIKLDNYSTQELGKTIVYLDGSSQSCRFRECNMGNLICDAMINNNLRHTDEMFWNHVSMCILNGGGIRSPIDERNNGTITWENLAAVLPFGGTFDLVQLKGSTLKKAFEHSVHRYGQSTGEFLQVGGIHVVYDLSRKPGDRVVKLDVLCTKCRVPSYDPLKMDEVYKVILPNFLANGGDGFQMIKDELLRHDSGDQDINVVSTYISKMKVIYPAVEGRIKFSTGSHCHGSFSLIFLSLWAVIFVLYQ
Sequence of Intestinal-type alkaline phosphatase (P19111 whole entry): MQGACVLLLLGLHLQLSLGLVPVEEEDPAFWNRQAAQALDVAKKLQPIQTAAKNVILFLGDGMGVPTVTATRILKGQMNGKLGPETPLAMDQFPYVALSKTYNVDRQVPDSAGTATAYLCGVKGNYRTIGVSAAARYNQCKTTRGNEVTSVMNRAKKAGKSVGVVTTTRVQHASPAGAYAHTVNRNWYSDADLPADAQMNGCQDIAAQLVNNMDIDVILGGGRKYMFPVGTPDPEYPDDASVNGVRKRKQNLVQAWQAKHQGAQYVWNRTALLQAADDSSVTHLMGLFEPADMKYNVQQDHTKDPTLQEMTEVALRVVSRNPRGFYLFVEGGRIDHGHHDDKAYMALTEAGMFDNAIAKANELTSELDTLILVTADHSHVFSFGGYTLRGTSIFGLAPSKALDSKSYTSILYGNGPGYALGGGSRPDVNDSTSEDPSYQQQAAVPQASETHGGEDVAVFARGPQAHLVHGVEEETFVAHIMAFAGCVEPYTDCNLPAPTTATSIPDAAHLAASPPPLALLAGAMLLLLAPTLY
Sequence of Intestinal-type alkaline phosphatase (Bos taurus) (P19111 20-506 limits assumed): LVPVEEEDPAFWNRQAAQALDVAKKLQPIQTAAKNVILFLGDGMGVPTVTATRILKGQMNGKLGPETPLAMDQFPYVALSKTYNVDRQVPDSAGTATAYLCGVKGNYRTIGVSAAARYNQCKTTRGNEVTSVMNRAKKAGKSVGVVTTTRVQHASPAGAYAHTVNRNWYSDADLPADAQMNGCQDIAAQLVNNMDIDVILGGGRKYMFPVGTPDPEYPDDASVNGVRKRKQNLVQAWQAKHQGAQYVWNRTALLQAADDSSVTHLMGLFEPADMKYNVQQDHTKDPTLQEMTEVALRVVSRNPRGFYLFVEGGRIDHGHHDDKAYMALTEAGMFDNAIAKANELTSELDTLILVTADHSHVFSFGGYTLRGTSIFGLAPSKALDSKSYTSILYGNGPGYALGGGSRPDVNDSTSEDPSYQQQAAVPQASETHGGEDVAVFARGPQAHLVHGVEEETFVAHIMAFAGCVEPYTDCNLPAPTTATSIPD

SMILES	inhibition [1]	Ki [2]	Ki [3]	Ki [4]	inhibition [5]
CCOC1Oc2ccccc2C(=O)/C1=C/Nc1ccc(S(=O)(=O)Nc2nnc(C)s2)cc1 (centres undefined)	26%	0.25 µM	0.079 µM	0.085 µM	–
CCOC1Oc2ccccc2C(=O)/C1=C\Nc1ccc(S(N)(=O)=O)cc1 (centres undefined)	5.7%	6.8 µM	10.9 µM	90.6 µM	–
CCOC1Oc2ccc(Br)cc2C(=O)/C1=C\Nc1ccc(S(N)(=O)=O)cc1 (centres undefined)	52%	48 µM	44.6 µM	0.41 µM	–
CCOC1Oc2ccccc2C(=O)/C1=C/Nc1ccc(S(=O)(=O)Nc2cc(OC)nc(OC)n2)cc1 (centres undefined)	0%	23 µM	35.4 µM	7.8 µM	–
CCOC1Oc2ccccc2C(=O)/C1=C/Nc1ccc(S(=O)(=O)Nc2ccccn2)cc1 (centres undefined)	0%	22 µM	21.2 µM	0.41 µM	–
CCOC1Oc2ccc(CC)cc2C(=O)/C1=C\Nc1ccccc1S(N)(=O)=O (centres undefined)	4%	29 µM	18 µM	0.4 µM	–
CCOC1Oc2c(Br)cc(Br)cc2C(=O)/C1=C\Nc1cccc(S(N)(=O)=O)c1 (centres undefined)	54%	26 µM	67.9 µM	0.8 µM	–
O=c1c(C2Nc3ccccc3S(=O)(=O)N2)coc2ccc(F)cc12 (centres undefined)	0%	43 µM	2.8 µM	0.78 µM	–
CCOC1Oc2ccc(Br)cc2C(=O)/C1=C\Nc1cccc(S(N)(=O)=O)c1 (centres undefined)	0%	44 µM	51.3 µM	8.7 µM	–
CCOC1Oc2c(Br)cc(Br)cc2C(=O)/C1=C\Nc1ccc(S(N)(=O)=O)cc1 (centres undefined)	43%	63 µM	55.3 µM	5.1 µM	–
CCOC1Oc2ccc(CC)cc2C(=O)/C1=C\Nc1cccc(S(N)(=O)=O)c1 (centres undefined)	30%	16.8 µM	20.1 µM	2.1 µM	–
CCOC1Oc2ccc(F)cc2C(=O)/C1=C\Nc1cccc(S(N)(=O)=O)c1 (centres undefined)	0%	18 µM	19.9 µM	17.1 µM	–
CCOC1Oc2ccc(F)cc2C(=O)/C1=C\Nc1ccc(S(N)(=O)=O)cc1 (centres undefined)	16%	220 µM	66.8 µM	1.43 µM	–
CCOC1Oc2ccc(Br)cc2C(=O)/C1=C/Nc1ccc(S(=O)(=O)Nc2ccccn2)cc1 (centres undefined)	0%	74 µM	73.6 µM	9.3 µM	–
CCOC1Oc2ccccc2C(=O)/C1=C/Nc1ccc(S(=O)(=O)Nc2ccc(OC)nn2)cc1 (centres undefined)	0%	38 µM	52.5 µM	7.8 µM	–
O=c1c(C2Nc3ccccc3S(=O)(=O)N2)coc2ccccc12 (centres undefined)	0%	27 µM	21.3 µM	0.049 µM	–
CCOC1Oc2ccc(F)cc2C(=O)/C1=C/Nc1ccc(S(=O)(=O)Nc2nnc(C)s2)cc1 (centres undefined)	0%	21 µM	31.8 µM	0.01 µM	–
CCOC1Oc2ccccc2C(=O)/C1=C\Nc1cccc(S(N)(=O)=O)c1 (centres undefined)	0%	41 µM	41.7 µM	33.5 µM	–
CCOC1Oc2c(Br)cc(Br)cc2C(=O)/C1=C\Nc1ccccc1S(N)(=O)=O (centres undefined)	63%	29 µM	11.7 µM	0.2 µM	–
O=c1c(C2Nc3ccccc3S(=O)(=O)N2)coc2ccc(Br)cc12 (centres undefined)	0%	0.13 µM	–	0.021 µM	Active
CCOC1Oc2ccc(CC)cc2C(=O)/C1=C\Nc1ccc(S(N)(=O)=O)cc1 (centres undefined)	13%	60 µM	68.8 µM	2.6 µM	–
